RBBP9 inhibitor – human RBBP9 inhibitors, primary screen, biochemical, fluorescence polarization, FP-Rh probe, HTS. Serine hydrolase RBBP9 (Homo sapiens), O75884. recombinant RBBP9. inhibition, % at 7.94 µM. 220,000 tested, 0.2% active;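 active means inhibition above the campaign mean of all tested compounds plus 3 SD, cut at about 14% in these data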;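 further: plate controls were DMSO wells with RBBP9 for no effect and wells lacking RBBP9 protein for full effect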
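Measured by – fluorescence polarization · Test system – RBBP9 protein · Input – 2.5 µM RBBP9 dispensing solution, before mixing · Measure – percent inhibition from mP, scaled between DMSO and no-protein wells · Benchmarks – DMSO-treated enzyme wells and wells lacking RBBP9 · Times – preincubation 30 min plus labeling 45 min at 25 °C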
eIF4E-4G inh – eIF4E–eIF4G protein interaction inhibitors, primary screen, biochemical, uHTS, TR-FRET, eIF4GI fragment; TR-FRET eIF4E-eIF4GI(517-606) binding, 2 h; inhibition, % at 21.7 µM; AID 782, 2007; 220,000 tested, 0.37% active;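 further: 0% = full FRET control wells and 100% = background wells lacking eIF4GI fragment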
14-3-3 Bad PPI – inhibitors of 14-3-3 zeta/Bad binding, primary screen, biochemical, TR-FRET, bovine 14-3-3 zeta. 14-3-3 protein zeta/delta (Bos taurus), P63103. TR-FRET 14-3-3zeta/Dy647-pBad peptide displacement, 1 h. inhibition, % at 21.7 µM. 220,000 tested, 0.71% active;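 active means inhibition above about 70%, limit read from the data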;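 further: 0% = full 14-3-3 plus peptide FRET controls and 100% = background without 14-3-3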
p47phox inh – p47phox/p22phox peptide binding inhibitors, primary screen, biochemical, uHTS, NADPH oxidase regulatory subunit; Neutrophil cytosol factor 1 (Homo sapiens), P14598; fluorescence polarization, 2 h; inhibition, % at 24.7 µM; 220,000 tested, 0.53% active;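 further: 0% = p47phox with labelled peptide and 100% = labelled peptide alone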
Wee1 stabilizer – Wee1 degradation inhibitors, primary screen, cell-based, HeLa, Wee1K328M-luciferase, luminescence; Wee1-like protein kinase (Homo sapiens), P30291; HeLa Luc-Wee1K328M stability; 100% = proteasome inhibitor MG132 effect; reporter increase, % at 5 µM; 220,000 tested, 1.2% active;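 active means activation above the mean of all tested compounds plus 3 SD, set per screening run, cut at about 8.8% in these data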;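 further: cells exposed to compound for 20 h before luminescence read; 0% = DMSO alone and 100% = MG132 at 30 µM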
Wee1 degr conf – Wee1 degradation inhibitors, confirmation, cell-based, HeLa, Wee1K328M-luciferase, luminescence, triplicate | activation, % at 5 µM | AID 1410, 2008 | 1,100 tested, 4% active | shares compounds with Wee1 stabilizer | HeLa Luc-Wee1K328M degradation; vehicle 0%, proteasome-blocked wells 100%; in the data active means activation above about 8.9%
* = called active by the depositor; nt = no result given. An excerpt weighted towards active compounds, which were near 2.8% of everything screened.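 How the source made its calls, unless noted: active means inhibition above about 30% (limit read from the data); inactive means the rest.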

SMILES	RBBP9 inhibitor	eIF4E-4G inh	14-3-3 Bad PPI	p47phox inh	Wee1 stabilizer	Wee1 degr conf
O=C(c1ccc(S(=O)(=O)NCC2CCCO2)cc1)N1CCN(c2ccccc2F)CC1 (stereo unspecified)	-4	-2	0	-6	26*	1
O=C(/C=C\Nc1ccc(Br)cc1)c1cccnc1	-8	12	-16	-5	11*	0
O=C(NNC(=S)Nc1ccccc1)Nc1ccccc1	3	4	-3	-10	8	nt
C#CCNC(=O)C1CCN(c2cc(C)nc(-c3ccccc3)n2)CC1	-3	2	-21	0	12*	-1
O=C(O)CCCn1cc(NC(=O)COc2cc(F)ccc2[N+](=O)[O-])cn1	-5	-3	-2	-2	4	nt
Cc1cccc(N2CCN(C(=O)c3ccc4nc[nH]c4c3)CC2)c1C	3	5	-14	-11	-2	nt
CCS(=O)(=O)Nc1cccc(-c2nc3cccnc3s2)c1	11	2	2	1	12*	0
Cc1ccc(NC(=S)NNC(=O)Nc2ccccc2)cc1	-6	1	-21	0	14*	4
CCOc1ccccc1NC(=O)Nc1cnccn1	-2	-1	-21	5	17*	2
COc1ccc2nc(Nc3nc(C)c(C(C)=O)s3)sc2c1	-3	-1	-5	-6	12*	5
Cc1c(OCc2ccc(C(=O)O)o2)ccc2c3c(c(=O)oc12)CCC3	-9	8	47	1	2	nt
O=C(COC(=O)CN1C(=O)c2ccccc2C1=O)Nc1ncc(Cl)cc1Cl	5	6	4	-11	-3	nt
Cc1ccc(NC(=O)c2noc3c2CCCCC3)cc1C	0	3	0	-4	13*	1
CC(=O)c1c(C)[nH]c(C(=O)NCc2ccco2)c1C	-4	2	-13	-19	12*	4
CC(C)(C)c1ccc(/C=N/NC(=S)NCc2ccccc2)cc1	-7	10	3	-4	17*	0
CC1(C)NC(=O)N(CCCCOc2ccccc2[N+](=O)[O-])C1=O	-1	-4	-6	-17	11*	2
Cc1ccc(S(=O)(=O)N(CCCO)CC(O)CON=C2c3ccccc3-c3ccccc32)cc1 (stereo unspecified)	-21	4	12	-39	-1	nt
CCOc1ccc(S(=O)(=O)N(C)c2ccc(OCC(=O)N3c4ccc(C)cc4C4CN(C)CCC43)cc2)cc1 (stereo unspecified)	-14	-4	11	-2	13*	0
CC(NC(=O)Nc1ccc(O)cc1)(C(F)(F)F)C(F)(F)F	10	5	4	-8	-2	nt
S=C(N/N=C/c1ccc2ncccc2c1)Nc1cccnc1	1	-5	-19	-8	1	nt
Cc1cc(O)c(NC(=O)c2cc([N+](=O)[O-])ccc2Cl)cc1C	-7	2	-16	-3	45*	4
Cc1nc2cc(C)c(C)cc2s1	5	2	1	-6	-2	nt
CCCCNC(=O)NC12CC3CC(CC(C3)C1)C2	4	-2	1	2	22*	3
Cc1ccc(C)n1-c1ccc(-c2ccnc(N)n2)cc1	-12	-5	-10	-21	-2	nt
Cn1c(C(=O)N2CCN(c3ccc([N+](=O)[O-])cc3)CC2)cc2c(=O)[nH]c3ccccc3c21	-3	-6	22	9	-3	nt
SMILES	RBBP9 inhibitor	eIF4E-4G inh	14-3-3 Bad PPI	p47phox inh	Wee1 stabilizer	Wee1 degr conf
Cc1cccc(-n2c(C)nc3c(cnn3-c3ccc(F)cc3)c2=O)c1	-5	-8	-14	-23	-1	nt
O=C(CN1N=C(c2ccc(Cl)cc2)CCC1=O)NCc1cccs1	-10	1	-2	-6	12*	-2
COCCNC(=O)c1onc(CSc2ccccc2C)c1C(=O)O	-6	1	29	-5	-3	nt
Cc1ccc(C)c(NC(=O)CSc2nnc3n2CCCCC3)c1	-5	-5	-1	-4	0	nt
O=C(Nc1ccc(N2CCOCC2)c([N+](=O)[O-])c1)c1ccco1	-5	-4	-3	-3	11*	1
NC(=O)N/N=C/c1cn(-c2ccccc2)nc1-c1cccs1	-1	2	-6	-35	16*	3
O=C(CNCCO)N1CCc2ccccc21	0	-5	3	-4	1	nt
Nc1[nH]n(-c2ccccc2)c(=O)c1N=Nc1ccc2c(c1)OCO2	-1	3	0	9	12*	-2
O=C(Nc1cccc(Cl)c1)c1cccc(Oc2ccc([N+](=O)[O-])cc2Cl)c1	-40	0	-11	-12	-2	nt
COC(=O)c1sccc1NC(=O)C1C2C=CC(C2)C1C(=O)O (stereo unspecified)	0	1	-14	-6	0	nt
O=C(CCC(=O)Nc1nnc(C2CCCCC2)s1)NCC1CCCO1 (stereo unspecified)	-9	-17	-2	-8	16*	2
CN1CCN(/N=C/c2ccc(N(C)c3ccccc3)cc2)CC1	3	7	-7	-4	5	nt
Brc1ccc2nc(-c3cccs3)c(NCC3CCCO3)n2c1 (stereo unspecified)	-4	0	6	-4	-3	nt
OC1CCN(Cc2cccc(Oc3ccccc3)c2)CC1	3	-3	-12	-3	-1	nt
CCC(=O)Oc1ccc(C(=O)Nc2ccc([N+](=O)[O-])cc2)cc1	-1	1	10	-2	12*	3
COc1ccc(OC)c2sc(N3CCN(c4ccccc4)CC3)nc12	3	nt	nt	nt	22*	1
Cc1ccc(F)c(NC(=O)c2ccc(Cn3cc(Cl)cn3)cc2)c1	-8	-2	-2	10	12*	1
O=S(=O)(c1ccc(N2CCC(c3ccc(Cl)cc3)=N2)cc1)N(CCO)CCO	1	-1	-2	-22	11*	0
Cc1cc(C)c2c(N)c(C(=O)C(C)(C)C)sc2n1	1	16	-9	2	13*	-1
Cc1ccn2c(c1)nc(=S)n2C(=O)c1ccccc1	-4	-1	-2	-16	14*	2

Screening data: PubChem, several laboratories
